Measured values: ChEMBL document CHEMBL1124118, “Design, synthesis, and antineoplastic activity of 2'-deoxy-2'-methylidenecytidine” (J Med Chem, 1988)
≈ marks a conversion by molar mass, not a printed value.

Legend:
Format in all cases: functional, cell-based
[1] = system: CCRF-CEM; assay: In vitro inhibitory effect on growth of human T-cell acute lymphoblastoid leukemic CCRFCEM cell lines.
In short: (§1)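 MTT growth-inhibition assay (Carmichael method). Tumor cells seeded at 1 × 10^4 per well and incubated with or without compound for 72 h. MTT then added and OD(550-660 nm) read. % inhibition = [1 − (OD sample / OD control)] × 100. IC50 (μg/mL) taken as the concentration giving 50% inhibition of cell growth.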

[2] = system: MOLT-4; assay: In vitro inhibitory effect on growth of human T-cell acute lymphoblastic leukemic MOLT 4 cell lines.; in short: as §1
[3] = system: TE-2; assay: In vitro inhibitory effect on growth of human esophagus […] cell lines (TE2).; in short: as §1
[4] = system: L1210; assay: In vitro inhibitory effect on growth of mouse leukemic L1210 cell lines.; in short: as §1
[5] = system: SW480; assay: In vitro inhibitory effect on growth of human colon adenocarcinoma cell lines (SW480).; in short: as §1
[6] = system: K562; assay: In vitro inhibitory effect on growth of human chronic myelogenous leukemic K562 cell lines.; in short: as §1
[7] = system: PC10; assay: In vitro inhibitory effect on growth of human lung squamous cell carcinom cell lines (PC10).; in short: as §1
[8] = system: T-24; assay: In vitro inhibitory effect on growth of human bladder transitional-carcinoma cell lines (T24).; in short: as §1
[9] = system: PC10; assay: In vitro inhibitory effect on growth of human lung squamous cell carcinoma cell lines (PC10).
In short: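 Cells seeded at 1 × 10^4/well and incubated with or without compound for 72 h. MTT was then added and OD(550-660 nm) was read. % inhibition = [1 − (OD of sample well / OD of control well)] × 100. IC50 (μg/mL) is the concentration giving 50% inhibition of cell growth.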

Row | SMILES | IC50 [1] [µg/mL] | IC50 [2] [µg/mL] | IC50 [3] [µg/mL] | IC50 [4] [µg/mL] | IC50 [5] [µg/mL] | IC50 [6] [µg/mL] | IC50 [7] [µg/mL] | IC50 [8] [µg/mL] | IC50 [9] [µg/mL]
1 | C=C1C(n2ccc(N)nc2=O)O[C@H](CO)[C@@H]1O (some centres undefined) | 0.047 (≈ 0.196 µM) | 0.025 (≈ 0.105 µM) | 2.9 (≈ 12.1 µM) | 0.11 (≈ 0.46 µM) | 3.8 (≈ 15.9 µM) | 1.2 (≈ 5.02 µM) | 60.5 (≈ 253 µM) | 3.7 (≈ 15.5 µM) | 
2 | O=c1[nH]cc(F)c(=O)[nH]1 [FLUOROURACIL] | 40 (≈ 308 µM) | 3.8 (≈ 29.2 µM) | 3.9 (≈ 30 µM) | 0.32 (≈ 2.46 µM) | 3.3 (≈ 25.4 µM) | 38 (≈ 292 µM) |  | 6.1 (≈ 46.9 µM) | > 100
3 | Nc1ccn([C@@H]2O[C@H](CO)[C@@H](O)[C@@H]2O)c(=O)n1 [CYTARABINE] | 0.065 (≈ 0.267 µM) | 0.056 (≈ 0.23 µM) | > 100 | 0.097 (≈ 0.399 µM) | > 100 | 3.2 (≈ 13.2 µM) |  | > 100 | > 100
